Experimental data of several laboratories.
Target: Serine/threonine-protein kinase mTOR (MTOR, Homo sapiens, UniProt P42345)

SMILES	test	conditions	measurement	result
CN(c1nccc(-c2cnn3ncccc23)n1)C1CC1	cell-free assay	1 µM	remaining signal	100%
O=C(CSc1nc2nccnc2c(=O)n1CCc1ccccc1)Nc1ccccc1	enzyme activity, inhibitor	10 µM	inhibition	31%
CCN(CC)c1ccc(C2=NNC(=O)CC2C)cc1[N+](=O)[O-] (centres unmarked)	enzyme activity, inhibitor	10 µM	remaining activity	110%
O=C(CSc1nc2nccnc2c(=O)n1CCc1ccccc1)Nc1nccs1	enzyme activity, inhibitor	10 µM	inhibition	4%
CCCOc1ccc(OC)c(F)c1C(=O)c1ccc(C(=O)N[C@@H]2CNC[C@H]2NC(=O)c2ccc3[nH]ncc3c2)cc1	enzyme activity, inhibitor	10 µM	remaining activity	86%
CNCc1ccc(-c2cc(-c3nc(-c4ccc(S(=O)(=O)C(C)C)cc4)cnc3N)on2)cc1	enzyme activity, inhibitor	2 µM	inhibition	37%
COCCOc1nc(-c2ccc(Cl)nc2)nc2c1CN(C(=O)c1ncn3ccccc13)CC2	cell-free assay, competition with immobilised ligand	0.1 µM	remaining binding	97%
COc1cc2ncnc(Nc3ccc(Oc4ccccc4)c(C)c3C)c2cc1OC	enzyme activity, inhibitor	1 µM	inhibition	0%
Cn1cc(Cl)c2c(Oc3c(F)cc(Nc4cc(Cl)nc(N)n4)cc3F)ccnc21	cell-free assay, competition with immobilised ligand	0.1 µM	remaining binding	85%
Cc1cnc(NC2CCOCC2)nc1-n1cnc(C(=O)NC(CN)c2cc(F)cc(Cl)c2)c1 (centres unmarked)	enzyme activity, inhibitor, radiometric	1 µM	remaining activity	82%
CC(C)c1ccc(NC(=O)c2cccs2)c(-c2nc3ccccc3[nH]c2=O)c1	enzyme activity, inhibitor	1 µM	activity vs control	85%
CNC(=O)Nc1ccc2c(c1)[C@@]1(CC2)OC(=O)N(CC(=O)N(Cc2ccc(F)cc2)[C@@H](C)C(F)(F)F)C1=O	cell-free assay, competition with immobilised ligand	1 µM	remaining binding	100%
Cc1ccc(NC(=O)c2ccc(C)c(C(F)(F)F)c2)cc1C#Cc1nn(C2CCC(O)CC2)c2ncnc(N)c12 (centres unmarked)	cell-free assay, inhibitor	10 µM	remaining signal	101%
CCc1ccccc1C(=O)Nc1n[nH]c2c(C)c(F)c(C3C(C#N)=C(C)N(C)C(C)=C3C#N)cc12	cell-free assay, competition with immobilised ligand	1 µM	remaining binding	100%
CC(C)(C)c1nc(-c2cccc(NS(=O)(=O)c3c(F)cccc3F)c2F)c(-c2ccnc(N)n2)s1	enzyme activity, inhibitor, radiometric	1 µM	remaining activity	99%
COc1ccc2c(c1)O[C@@H](c1ccc(OC)c(OC)c1)C[C@H]2NC(=O)C1(c2ccc3c(c2)OC(F)(F)O3)CC1	cell-free assay, competition with immobilised ligand	1 µM	remaining binding	100%
Cc1cc(NC(=O)c2cccc3cc(-c4cccc5[nH]nc(N)c45)ccc23)ccc1F	enzyme activity, inhibitor	0.1 µM	activity vs control	92%
